Data set [1] addresses T1, Beta-3 adrenergic receptor (Homo sapiens, UniProt P13945). As to the kind of experiment: Stimulated increase in cAMP in CHO cells expressing human beta-3 receptor. The format is functional, cell-based.
Target sequence in this assay (P13945 whole entry): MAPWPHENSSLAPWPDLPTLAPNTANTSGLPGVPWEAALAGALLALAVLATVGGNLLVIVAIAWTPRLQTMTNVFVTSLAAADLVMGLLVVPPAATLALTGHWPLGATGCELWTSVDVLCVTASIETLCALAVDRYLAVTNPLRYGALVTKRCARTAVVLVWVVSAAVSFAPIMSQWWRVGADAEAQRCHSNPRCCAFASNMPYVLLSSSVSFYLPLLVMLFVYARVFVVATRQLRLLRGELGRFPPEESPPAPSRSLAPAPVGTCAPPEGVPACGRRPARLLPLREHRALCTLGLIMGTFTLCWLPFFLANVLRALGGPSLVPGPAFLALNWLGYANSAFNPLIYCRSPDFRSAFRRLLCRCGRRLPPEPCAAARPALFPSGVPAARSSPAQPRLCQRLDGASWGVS
In data set [2] the target is Beta-1 adrenergic receptor (Homo sapiens, UniProt P08588). The data set is described as follows: Binding affinity (measured using [125I]iodocyanopindolol) against human Beta-1 adrenergic receptor expressed in CHO cells. The class given is cell-based. The method in brief: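 Membranes from CHO cells expressing cloned human β1 receptor; competition binding against 125I-iodocyanopindolol.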
Chain of Beta-1 adrenergic receptor (P08588 whole entry): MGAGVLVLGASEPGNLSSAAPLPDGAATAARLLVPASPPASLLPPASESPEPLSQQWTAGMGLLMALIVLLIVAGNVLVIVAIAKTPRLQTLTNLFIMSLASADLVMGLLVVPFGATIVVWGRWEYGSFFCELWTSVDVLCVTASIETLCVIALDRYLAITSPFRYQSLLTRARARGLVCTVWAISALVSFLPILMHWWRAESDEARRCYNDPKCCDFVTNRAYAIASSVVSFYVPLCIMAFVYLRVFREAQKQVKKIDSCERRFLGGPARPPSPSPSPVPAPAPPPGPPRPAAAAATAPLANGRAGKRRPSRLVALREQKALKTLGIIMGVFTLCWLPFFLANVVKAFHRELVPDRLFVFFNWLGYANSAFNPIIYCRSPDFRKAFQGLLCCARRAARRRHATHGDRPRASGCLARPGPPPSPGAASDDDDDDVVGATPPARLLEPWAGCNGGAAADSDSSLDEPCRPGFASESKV

Data set [3] concerns the target Beta-2 adrenergic receptor (Homo sapiens, UniProt P07550). The data set is described as follows: Binding affinity against human Beta-2 adrenergic receptor expressed in CHO cells using [125I]iodocyanopindolol. The class given is cell-based.
Data set [4] deals with T1, Beta-3 adrenergic receptor. As to the kind of experiment: Percent increase in adenylyl cyclase activation in CHO cells expressing human beta-3 adrenergic receptor. The format is functional, cell-based. In outline:
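Functional adenylyl cyclase stimulation via the β3 receptor. Activation expressed as percent of the maximal stimulation produced by isoproterenol.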
Target sequence in this assay (P13945 whole entry, looked up): as the sequence (P13945 whole entry) above

A short description of data set [5]: Half life period was determined. The class given is ADME, organism-based, Canis lupus familiaris. The note with it: dog, in vivo. In outline:
(§1)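 Beagle dogs dosed orally at 10 mg/kg (solution in 0.5% methylcellulose/0.02% sodium lauryl sulfate with 2 equiv HCl) and iv at 3 mg/kg (PEG400/ethanol/normal saline 60:20:20 v/v/v). Blood taken predose and at 5 (iv only), 15, 30 min, 1, 2, 6, 8, 24 h. Plasma drug measured by LC/MS/MS.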

Data set [6] can be described thus: Bioavailability after peroral administration in dogs. As to conditions: dog, in vivo, po. The format is ADME, organism-based, Canis lupus familiaris. The method in brief: as §1
A short description of data set [7]: Oral bioavailability in dog. The class given is ADME, organism-based, Canis lupus familiaris. As to conditions: in vivo. In outline: as §1

The EC50 is the concentration needed to bring the measured effect to its halfway point. What is called IC50 is the concentration at which inhibition is half-maximal. Read a low IC50 as inhibition by little substance. Broadly, the half-life is the time needed for the level to fall by half in the phase considered. What is called bioavailability is the share of a dose that reaches the circulation, judged against a reference dose that is usually intravenous. A lower bioavailability goes with poor availability.

Chain of Beta-2 adrenergic receptor (P07550 whole entry): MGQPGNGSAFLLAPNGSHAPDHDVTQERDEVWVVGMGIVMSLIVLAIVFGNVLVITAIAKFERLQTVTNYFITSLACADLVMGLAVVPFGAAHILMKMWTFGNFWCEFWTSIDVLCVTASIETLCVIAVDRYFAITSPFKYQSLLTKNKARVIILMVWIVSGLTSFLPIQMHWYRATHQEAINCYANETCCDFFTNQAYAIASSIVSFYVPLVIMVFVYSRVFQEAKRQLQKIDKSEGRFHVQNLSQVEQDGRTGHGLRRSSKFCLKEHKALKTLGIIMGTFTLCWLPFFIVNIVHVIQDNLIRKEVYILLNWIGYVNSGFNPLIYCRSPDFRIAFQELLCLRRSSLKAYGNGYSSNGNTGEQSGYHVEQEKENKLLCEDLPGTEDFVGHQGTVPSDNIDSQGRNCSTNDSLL

As for `O=S(=O)(Nc1ccc(CCNC[C@H](O)c2cccnc2)cc1)c1ccc(-c2nc(-c3cc4ccccc4s3)cs2)cc1`, in data set [1], the EC50 came out at 5.8 nM. Also, the 50% inhibitory concentration (IC50) in data set [2] is 100000 nM; in data set [3], 93000 nM. Further, the Max stimulation in data set [4] is 94%.

For the compound `CCCCCCc1ccc(-c2csc(-c3ccc(S(=O)(=O)Nc4ccc(CCNC[C@H](O)c5cccnc5)cc4)cc3)n2)cc1`, the EC50 in data set [1] worked out at 1.2 nM. Besides, the results for the IC50 in data set [2] and in data set [3] were 52000 nM and 90000 nM, respectively. For the same compound, in data set [4], the Max stimulation is 84%.

In turn, `O=S(=O)(Nc1ccc(CCNC[C@H](O)c2cccnc2)cc1)c1ccc(-c2nc(-c3c[nH]c4ccccc34)cs2)cc1` yielded a concentration giving a half-maximal response (EC50) in data set [1] of 4.9 nM. Besides, the half-inhibitory concentration (IC50) was 30000 nM in data set [2] and 50000 nM in data set [3]. The same compound came in with a Max stimulation in data set [4] of 100%.

In data set [1], `O=S(=O)(Nc1ccc(CCNC[C@H](O)c2cccnc2)cc1)c1ccc(Cc2nc(Cc3ccc4ccccc4c3)cs2)cc1` displayed an EC50 of 12 nM. Also, the IC50 in data set [2] stood at 2500 nM; in data set [3], 2000 nM. The compound further returned a Max stimulation in data set [4] of 83%.

`O=S(=O)(Nc1ccc(CCNC[C@H](O)c2cccnc2)cc1)c1ccc(-c2nc(-c3ccc4ccccc4c3)cs2)cc1`: the concentration giving a half-maximal response (EC50) in data set [1] came to 2 nM. The half-inhibitory concentration (IC50) came out at 13000 nM in data set [2] and 6300 nM in data set [3]. For the same compound, in data set [4], the Max stimulation amounted to 100%.

`O=S(=O)(Nc1ccc(CCNC[C@H](O)c2cccnc2)cc1)c1ccc(-c2nc(Cc3ccc4ccccc4c3)cs2)cc1` registered an EC50 in data set [1] of 5 nM. Further, the half-inhibitory concentration (IC50) in data set [2] worked out at 3300 nM; in data set [3] it was 2300 nM. The same compound returned a Max stimulation in data set [4] of 75%.

In the case of `O=S(=O)(Nc1ccc(CCNC[C@H](O)c2cccnc2)cc1)c1ccc(-c2nc(CCCC3CCCC3)cs2)cc1`, the EC50 in data set [1] is 26 nM. For the same compound, the values for the concentration for half-maximal inhibition (IC50) in data set [2] and in data set [3] were 7000 nM and 3000 nM, respectively. Besides, in data set [4], the Max stimulation turned out to be 95%.

Consider `CCCCCCCCc1csc(-c2ccc(S(=O)(=O)Nc3ccc(CCNC[C@H](O)c4cccnc4)cc3)cc2)n1`, for which a half-maximal effect in data set [1] (EC50) was put at 10 nM. Besides, the IC50 was found to be 3700 nM in data set [2] and 3000 nM in data set [3]. Further, the Max stimulation in data set [4] amounted to 84%.

As for `CCCCCCc1csc(-c2ccc(S(=O)(=O)Nc3ccc(CCNC[C@H](O)c4cccnc4)cc3)cc2)n1`, the half-maximal effective concentration (EC50) in data set [1] stood at 51 nM. In addition, the IC50 came to 40000 nM in data set [2] and 620 nM in data set [3]. The compound further had a Max stimulation in data set [4] of 69%.

The compound `CC(=O)Nc1ccc(-c2csc(-c3ccc(S(=O)(=O)Nc4ccc(CCNC[C@H](O)c5cccnc5)cc4)cc3)n2)cc1` registered an EC50 in data set [1] of 45 nM. For the same compound, the figures for the half-inhibitory concentration (IC50) in data set [2] and in data set [3] were 960 nM and 2100 nM, respectively. Moreover, the Max stimulation in data set [4] was determined as 82%.

For the compound `CC(C)(C)c1ccc(-c2csc(-c3ccc(S(=O)(=O)Nc4ccc(CCNC[C@H](O)c5cccnc5)cc4)cc3)n2)cc1`, it took 2.4 nM to reach a half-maximal effect in data set [1] (EC50). The values for the 50% inhibitory concentration (IC50) in data set [2] and in data set [3] were 1600 nM and 2000 nM, respectively. For the same compound, the Max stimulation in data set [4] was determined as 100%.

In data set [1], `O=S(=O)(Nc1ccc(CCNC[C@H](O)c2cccnc2)cc1)c1ccc(-c2nc(-c3cc4ccccc4o3)cs2)cc1` returned a concentration giving a half-maximal response (EC50) of 9.1 nM. The half-maximal inhibitory concentration (IC50) in data set [2] was determined as 90000 nM; in data set [3], 49000 nM. The compound further yielded a Max stimulation in data set [4] of 91%.

Compound `CCCCCCCCc1csc(Cc2ccc(S(=O)(=O)Nc3ccc(CCNC[C@H](O)c4cccnc4)cc3)cc2)n1` displayed an EC50 in data set [1] of 9.8 nM. The IC50 in data set [2] is 850 nM; in data set [3], 1000 nM. For the same compound, the Max stimulation in data set [4] turned out to be 79%.

With `O=c1n(CCCC2CCCC2)nnn1-c1ccc(S(=O)(=O)Nc2ccc(CCNC[C@H](O)c3cccnc3)cc2)cc1`, in data set [5], the half-life is 3.6 h.

With `O=S(=O)(Nc1ccc(CCNC[C@H](O)c2cccnc2)cc1)c1ccc(-c2nc(-c3ccccn3)cs2)cc1`, in data set [1], a half-maximal response (EC50) required 22 nM. Further, the 50% inhibitory concentration (IC50) in data set [2] turned out to be 6500 nM; in data set [3], 4000 nM. Besides, the Max stimulation in data set [4] was found to be 100%.

`O=S(=O)(Nc1ccc(CCNC[C@H](O)c2cccnc2)cc1)c1ccc(-c2nc(-c3ccc4ncccc4c3)cs2)cc1` showed a 50% effective concentration (EC50) in data set [1] of 2.7 nM. The 50% inhibitory concentration (IC50) was 6000 nM in data set [2] and 8000 nM in data set [3]. Further, the Max stimulation in data set [4] came out at 97%.

For the compound `O=S(=O)(Nc1ccc(CCNC[C@H](O)c2cccnc2)cc1)c1ccc(-c2nc(-c3ccc(F)c(F)c3)cs2)cc1`, the bioavailability in data set [6] worked out at 36%. Moreover, the Max stimulation in data set [4] is 92%.

The compound `CC(=O)NCCCCCc1csc(-c2ccc(S(=O)(=O)Nc3ccc(CCNC[C@H](O)c4cccnc4)cc3)cc2)n1` yielded a 50% effective concentration (EC50) in data set [1] of 50 nM. Also, the IC50 in data set [2] worked out at 50000 nM; in data set [3] it was 16000 nM. In addition, the Max stimulation in data set [4] turned out to be 82%.

Take `O=S(=O)(Nc1ccc(CCNC[C@H](O)c2cccnc2)cc1)c1ccc(-c2nc(Cc3ccc(F)cc3)cs2)cc1`: in data set [1], the EC50 came out at 6.2 nM. Moreover, the half-inhibitory concentration (IC50) in data set [2] is 3000 nM; in data set [3], 2500 nM. The same compound displayed a Max stimulation in data set [4] of 57%.

In the case of `CCCCCCCCc1csc(N2CCc3cc(S(=O)(=O)Nc4ccc(CCNC[C@H](O)c5cccnc5)cc4)ccc32)n1`, in data set [7], the bioavailability is 13%.

`O=S(=O)(Nc1ccc(CCNC[C@H](O)c2cccnc2)cc1)c1ccc(-c2nc(-c3ccc(F)cc3)cs2)cc1` showed an EC50 in data set [1] of 9.5 nM. The figures for the IC50 in data set [2] and in data set [3] were 1500 nM and 1900 nM, respectively. This compound returned a Max stimulation in data set [4] of 81%.

In data set [1], `O=S(=O)(Nc1ccc(CCNC[C@H](O)c2cccnc2)cc1)c1ccc(-c2nc(-c3cccnc3)cs2)cc1` had a concentration giving a half-maximal response (EC50) of 40 nM. Also, the IC50 in data set [2] was 7000 nM; in data set [3] it was 3000 nM. In data set [4], this compound returned a Max stimulation of 69%.

Take `O=S(=O)(Nc1ccc(CCNC[C@H](O)c2cccnc2)cc1)c1ccc(-c2nc(CCc3ccccc3)cs2)cc1`: in data set [1], the 50% effective concentration (EC50) turned out to be 33 nM. The half-inhibitory concentration (IC50) in data set [2] is 9000 nM; in data set [3], 910 nM. The Max stimulation in data set [4] was determined as 70%.

On to `O=S(=O)(Nc1ccc(CCNC[C@H](O)c2cccnc2)cc1)c1ccc(-c2nc(-c3ccc(O)cc3)cs2)cc1`, for which the concentration giving a half-maximal response (EC50) in data set [1] amounted to 45 nM. Besides, the IC50 in data set [2] is 1100 nM; in data set [3], 5700 nM. In data set [4], this compound yielded a Max stimulation of 58%.

In data set [1], `O=S(=O)(Nc1ccc(CCNC[C@H](O)c2cccnc2)cc1)c1ccc(-c2nc(-c3cnc4ccccc4c3)cs2)cc1` showed a concentration giving a half-maximal response (EC50) of 7.3 nM. Moreover, the half-inhibitory concentration (IC50) in data set [2] was determined as 19000 nM; in data set [3] it was 47000 nM. The Max stimulation in data set [4] is 79%.

Values taken from ChEMBL document CHEMBL1133294, “Potent, selective 3-pyridylethanolamine beta3 adrenergic receptor agonists possessing a thiazole benzenesulfonamide pharmacophore” (Bioorg Med Chem Lett, 2000).
